Experiment [1] concerns A549. Description: Cytotoxicity against human A549 cells assessed as cell growth inhibition at 100 uM after 48 hrs by sulforhodamine B assay. Type of experiment: functional. Conditions: A549, 48 h, read-out: GI. In short, it runs like this: (§1)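 Cell lines from NCI, grown in RPMI-1640 (2 mM glutamine, pH 7.4, 10% fetal calf serum, penicillin) at 37 °C, 5% CO2, 90% RH, viability >98% by trypan blue. 1×10^5 cells/ml seeded, grown 24 h, then compound added at 10 or 100 µM (DMSO stocks diluted in medium with gentamycin) for 48 h. TCA fixation, SRB staining, OD 540 nm; % growth inhibition versus untreated growth, blank-subtracted.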
(In general: Sulforhodamine B stains cellular protein and so reports cell mass.)

Experiment [2] concerns A549. Description: Cytotoxicity against human A549 cells assessed as cell growth inhibition at 10 uM after 48 hrs by sulforhodamine B assay. Conditions: A549, 48 h, read-out: GI. It is filed as functional. In short, it runs like this: as §1
The test system of experiment [3] is HCT-15. Kind of experiment: Cytotoxicity against human HCT15 cells assessed as cell growth inhibition at 100 uM after 48 hrs by sulforhodamine B assay. It is filed as functional. Conditions: HCT-15, 48 h, read-out: GI. The method in brief: as §1
Experiment [4] concerns THP-1. Kind of experiment: Cytotoxicity against human THP1 cells assessed as cell growth inhibition at 100 uM after 48 hrs by sulforhodamine B assay. Conditions: THP-1, 48 h, read-out: GI. It is filed as functional. In short, it runs like this:
as §1

Experiment [5] relates to HCT-15. Kind of experiment: Cytotoxicity against human HCT15 cells assessed as cell growth inhibition at 10 uM after 48 hrs by sulforhodamine B assay. Type of experiment: functional. The following applies: HCT-15, 48 h, read-out: GI. The method in brief:
as §1

Experiment [6] deals with HEp-2. Kind of experiment: Cytotoxicity against human Hep2 cells assessed as cell growth inhibition at 100 uM after 48 hrs by sulforhodamine B assay. Type of experiment: functional. The following applies: HEp-2, 48 h, read-out: GI. The method in brief:
as §1

Experiment [7] concerns HEp-2. Description: Cytotoxicity against human Hep2 cells assessed as cell growth inhibition at 10 uM after 48 hrs by sulforhodamine B assay. Type of experiment: functional. The following applies: HEp-2, 48 h, read-out: GI. In short, it runs like this:
as §1

Experiment [8] deals with THP-1. Kind of experiment: Cytotoxicity against human THP1 cells assessed as cell growth inhibition at 10 uM after 48 hrs by sulforhodamine B assay. Type of experiment: functional. The following applies: THP-1, 48 h, read-out: GI. The method in brief:
as §1

The subject of experiment [9] is HCT-15. Kind of experiment: Cytotoxicity against human HCT15 cells after 48 hrs by sulforhodamine B assay. It is filed as functional, cell-based. The following applies: HCT-15, 48 h. In short, it runs like this: (§2)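 Sulforhodamine B assay on NCI-sourced cells in RPMI-1640/10% FCS, seeded at 1×10^5 cells/ml and left 24 h, then serial dilutions of 2×10^-2 M DMSO stocks in gentamycin medium added for 48 h (37 °C, 5% CO2). Cells fixed with cold TCA, SRB dye dissolved in Tris pH 10.4, OD read at 540 nm. IC50 is the concentration inhibiting 50% of cell viability.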

Another experiment has as its system COLO 205. Description: Cytotoxicity against human COLO205 cells after 48 hrs by sulforhodamine B assay. Type of experiment: functional, cell-based. Conditions: COLO 205, 48 h.
A further experiment concerns PC-3. Kind of experiment: Cytotoxicity against human PC3 cells after 48 hrs by sulforhodamine B assay. Type of experiment: functional, cell-based. The following applies: PC-3, 48 h.
Experiment [10] concerns A549. Kind of experiment: Cytotoxicity against human A549 cells after 48 hrs by sulforhodamine B assay. Conditions: A549, 48 h. It is filed as functional, cell-based. The method in brief: as §2
Experiment [11] deals with THP-1. Kind of experiment: Cytotoxicity against human THP1 cells after 48 hrs by sulforhodamine B assay. Type of experiment: functional, cell-based. The following applies: THP-1, 48 h. In short, it runs like this: as §2
For a further experiment, the system named is HeLa. Description: Cytotoxicity against human HeLa cells after 48 hrs by sulforhodamine B assay. It is filed as functional, cell-based.
In experiment [12] the test system is HCT-15. Kind of experiment: Cytotoxicity against human HCT15 cells assessed as cell growth inhibition at 1 uM after 48 hrs by sulforhodamine B assay. Type of experiment: functional. Conditions: HCT-15, 48 h, read-out: GI. The method in brief: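 NCI-sourced cells in RPMI-1640 (2 mM glutamine, 10% FCS, penicillin), >98% trypan-blue viable, seeded at 1 × 10^5 cells/ml and grown 24 h (37 °C, 5% CO2). DMSO stocks diluted in medium with gentamycin; 48 h exposure. TCA fixation 1 h at 4 °C, 0.4% SRB stain 30 min, dye dissolved in Tris pH 10.4, OD 540 nm. Blank-subtracted; inhibition relative to untreated growth (100%).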

In experiment [13] the test system is HEp-2. Kind of experiment: Cytotoxicity against human Hep2 cells assessed as cell growth inhibition at 1 uM after 48 hrs by sulforhodamine B assay. Type of experiment: functional. The following applies: HEp-2, 48 h, read-out: GI.
For experiment [14], the system named is THP-1. Kind of experiment: Cytotoxicity against human THP1 cells assessed as cell growth inhibition at 1 uM after 48 hrs by sulforhodamine B assay. Type of experiment: functional. The following applies: THP-1, 48 h, read-out: GI.
Experiment [15] has as its system A549. Description: Cytotoxicity against human A549 cells assessed as cell growth inhibition at 1 uM after 48 hrs by sulforhodamine B assay. It is filed as functional. The following applies: A549, 48 h, read-out: GI.

Bounds are passed on as bounds.

In ChEMBL document CHEMBL1772942, “Synthesis and in vitro cytotoxic evaluation of N-alkylbromo and N-alkylphthalimido-isatins” (Bioorg Med Chem Lett, 2011) one finds inhibition of growth and IC50 data, which are given here for 13 compounds.

As for `O=C1C(=O)N(CCCCCN2C(=O)c3ccccc3C2=O)c2ccccc21`, the inhibition of growth at 100 µM in the experiment with A549 [1] amounted to 36%; with HCT-15 [3], 97%; in the experiment on THP-1 [4], 93%; in the experiment with HEp-2 [6], 85%. The inhibition of growth at 10 µM was found to be 4% with A549 [2], 9% in the experiment with HCT-15 [5], 10% in the experiment with HEp-2 [7] and 60% in the experiment on THP-1 [8].
For the compound `O=C1C(=O)N(CCBr)c2ccccc21`, the inhibition of growth at 100 µM in the experiment with A549 [1] was found to be 44%; in the experiment with HCT-15 [3] it was 89%; in the experiment on THP-1 [4], 96%; in the experiment with HEp-2 [6], 71%. Further, the inhibition of growth at 10 µM was found to be 38% in the experiment on A549 [2], 4% in the experiment with HCT-15 [5], 14% in the experiment on HEp-2 [7] and 14% in the experiment with THP-1 [8].
For orientation: IC50 means the concentration needed to halve the response being measured. A high value points to weaker potency in that assay. As for `O=C1C(=O)N(CCCCCCBr)c2ccccc21`, the half-inhibitory concentration (IC50) with HCT-15 [9] is 12.4 µM; with COLO 205, > 100 µM; in the experiment on PC-3 it was 11.7 µM; in the experiment on A549 [10], > 100 µM; in the experiment with THP-1 [11] it was 26.5 µM; with HeLa, 12 µM. Moreover, the inhibition of growth at 100 µM with A549 [1] amounted to 53%; in the experiment with HCT-15 [3], 95%; with THP-1 [4] it was 93%; with HEp-2 [6] it was 86%. For the same compound, the inhibition of growth at 10 µM with A549 [2] worked out at 0%; in the experiment with HCT-15 [5], 67%; in the experiment on HEp-2 [7], 48%; in the experiment with THP-1 [8], 94%.
As to `O=C1C(=O)N(CCN2C(=O)c3ccccc3C2=O)c2ccccc21`, the inhibition of growth at 100 µM came to 43% with A549 [1], 86% with HCT-15 [3], 96% with THP-1 [4] and 68% with HEp-2 [6]. Further, the inhibition of growth at 10 µM in the experiment on A549 [2] is 18%; in the experiment on HCT-15 [5], 3%; with HEp-2 [7] it was 10%; in the experiment on THP-1 [8], 9%.
As to `O=C1C(=O)N(CCCBr)c2ccccc21`, the IC50 with HCT-15 [9] was 13.8 µM; in the experiment on COLO 205 it was > 100 µM; in the experiment with PC-3, 15.3 µM; with A549 [10] it was > 100 µM; in the experiment on THP-1 [11], > 100 µM; with HeLa it was 7.77 µM. In addition, the inhibition of growth at 100 µM is 37% with A549 [1], 93% with HCT-15 [3], 95% in the experiment on THP-1 [4] and 93% in the experiment with HEp-2 [6]. Besides, the inhibition of growth at 10 µM in the experiment on A549 [2] was 0%; in the experiment on HCT-15 [5], 59%; in the experiment on HEp-2 [7], 36%; in the experiment on THP-1 [8], 80%.
On to `O=C1C(=O)N(CCCCCCN2C(=O)c3ccccc3C2=O)c2ccccc21`, for which the half-inhibitory concentration (IC50) is 9.73 µM in the experiment with HCT-15 [9]; > 100 µM with COLO 205; 12.8 µM with PC-3; > 100 µM with A549 [10]; > 100 µM in the experiment with THP-1 [11]; 8.82 µM in the experiment with HeLa. The inhibition of growth at 100 µM in the experiment on A549 [1] is 14%; in the experiment with HCT-15 [3] it was 91%; with THP-1 [4], 95%; in the experiment on HEp-2 [6] it was 90%. The inhibition of growth at 10 µM is 0% in the experiment with A549 [2], 49% in the experiment on HCT-15 [5], 39% in the experiment with HEp-2 [7] and 96% with THP-1 [8].
Turning to `O=c1[nH]cc(F)c(=O)[nH]1` [FLUOROURACIL], the inhibition of growth at 1 µM in the experiment on HCT-15 [12] turned out to be 31%.
Consider `O=C1C(=O)N(CCCCCBr)c2ccccc21`, for which the IC50 was 8.46 µM in the experiment with HCT-15 [9]; > 100 µM in the experiment on COLO 205; 11.5 µM in the experiment on PC-3; > 100 µM with A549 [10]; 42.3 µM with THP-1 [11]; 5.49 µM in the experiment with HeLa. The inhibition of growth at 100 µM with A549 [1] turned out to be 40%; in the experiment on HCT-15 [3], 91%; in the experiment with THP-1 [4] it was 91%; with HEp-2 [6] it was 81%. Also, the inhibition of growth at 10 µM was 0% in the experiment on A549 [2], 62% in the experiment on HCT-15 [5], 40% in the experiment with HEp-2 [7] and 85% in the experiment on THP-1 [8].
Consider `CO[C@@]12[C@H](COC(N)=O)C3=C(C(=O)C(C)=C(N)C3=O)N1C[C@@H]1N[C@@H]12` [MITOMYCIN], for which the inhibition of growth at 1 µM with HEp-2 [13] turned out to be 31%.
As to `COc1cccc2c1C(=O)c1c(O)c3c(c(O)c1C2=O)C[C@@](O)(C(=O)CO)C[C@@H]3O[C@H]1C[C@H](N)[C@H](O)[C@H](C)O1` [DOXORUBICIN], the values for the inhibition of growth at 1 µM in the experiment on THP-1 [14] and in the experiment on A549 [15] were 96% and 55%, respectively.
Consider `O=C1C(=O)N(CCCCBr)c2ccccc21`, for which the IC50 in the experiment on HCT-15 [9] is 11.8 µM; in the experiment on COLO 205 it was 54.2 µM; in the experiment with PC-3, 10.9 µM; in the experiment with A549 [10] it was > 100 µM; in the experiment with THP-1 [11], 12.4 µM; in the experiment on HeLa it was 4.57 µM. Besides, the inhibition of growth at 100 µM in the experiment on A549 [1] stood at 49%; in the experiment on HCT-15 [3], 88%; with THP-1 [4], 90%; in the experiment on HEp-2 [6] it was 68%. The inhibition of growth at 10 µM in the experiment on A549 [2] was determined as 30%; with HCT-15 [5], 62%; in the experiment with HEp-2 [7], 33%; in the experiment on THP-1 [8], 90%.
As to `O=C1C(=O)N(CCCN2C(=O)c3ccccc3C2=O)c2ccccc21`, the inhibition of growth at 100 µM in the experiment with A549 [1] turned out to be 1%; with HCT-15 [3], 58%; in the experiment with THP-1 [4] it was 96%; in the experiment on HEp-2 [6], 30%. In addition, the inhibition of growth at 10 µM in the experiment on A549 [2] was 0%; in the experiment on HCT-15 [5], 1%; with HEp-2 [7] it was 11%; in the experiment on THP-1 [8] it was 8%.
In the case of `O=C1C(=O)N(CCCCN2C(=O)c3ccccc3C2=O)c2ccccc21`, the inhibition of growth at 100 µM was 36% in the experiment with A549 [1], 89% in the experiment on HCT-15 [3], 92% in the experiment on THP-1 [4] and 73% in the experiment with HEp-2 [6]. Further, the inhibition of growth at 10 µM stood at 0% with A549 [2], 4% with HCT-15 [5], 15% with HEp-2 [7] and 44% in the experiment with THP-1 [8].
